This data set is described as follows: Toxicity liver stage against HepG2, at 10uM. The format is cell-based. Conditions: human, HepG2-A16-CD81EGFP cells; read-out: INHIBITION
Also noted: test concentration 10 uM, cell line HepG2-A16-CD81EGFP. The method, boiled down: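 Uninfected HepG2-A16-CD81EGFP cells, 3 × 10^3 per well, 1536-well, plated on prespotted compound at 10 μM final, parasite-free screening media added to match infected plates; puromycin 10 μM positive, DMSO 0.5% negative; run in parallel with 48 h PbLuc assay at 37 °C, 5% CO2; viability by CellTiter-Glo luminescence, normalized to controls.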

We go through 97 compounds from ChEMBL document CHEMBL4513216, “Probing the Open Global Health Chemical Diversity Library for Multistage-Active Starting Points for Next-Generation Antimalarials” (ACS Infect Dis, 2020).

Structures are written as SMILES.

For the compound `CCN(CC)C(=O)Cn1c(-c2ccc(Cl)cc2)nc(C)c(CCO)c1=O`, the cytotoxicity at 10 µM amounted to 2.62%.
With `CCNS(=O)(=O)c1ccc2c(c1)c(=O)n(CC)c(=O)n2CC` the figure was 10.4%; with `c1ccc(-c2nccc(CNC3CCc4ncnn4C3)n2)cc1` (configuration not stated), 0.787%; with `CN(C)S(=O)(=O)N1C[C@@H](OCc2cccnc2)[C@H]2OCCC[C@H]21`, 0.74%.
In the case of `COc1cccc(C(=O)NCCCN2CCc3ccccc3C2)c1OC`, the cytotoxicity at 10 µM stood at 6.67%.
As to `Cc1c[nH]c(C2CCCN(C(=O)CCc3c(C)n[nH]c3C)C2)n1` (configuration not stated), the cytotoxicity at 10 µM stood at 4.88%.
On to `CN(C)C(=O)CN1C[C@H]2CCN(c3ncccn3)CC[C@H]2S1(=O)=O`, for which the cytotoxicity at 10 µM was determined as 0.466%.
Then `Cc1cccc(NC(=O)N2Cc3c(CN(C)C)nn(C)c3C2)c1`, with 7.77%; and `CCOc1ccc(CCCC(=O)N2CCC(c3nnn[nH]3)CC2)cc1C`, with -3.57%; and `O=C1CC2(CCCCC2)CC(=O)N1CC(O)COCc1ccc(Cl)cc1` (configuration not stated), with -1.04%.
For `Cc1cc(N(C)C)nc(N2CCn3c(C)nnc3C2)n1`, the cytotoxicity at 10 µM is -5.14%.
Turning to `CCN(CC)c1ccc(C(=O)N2C[C@H]3CC[C@@H](C2)N(CCOC)C3)cc1`, the cytotoxicity at 10 µM is -12.3%.
Then `Cc1ccn(-c2ccc(N3CCCN(Cc4ccccc4)CC3)nn2)n1`, with 9.31%; and `COc1ccccc1OCC(=O)n1ncc(C#N)c1N`, with -20%.
Then `O=C(NC1CC1)c1cnc2n1CCCC2`, with -6.81%.
`CCOCC1COCCC12CCN(C(=O)CC1=CCCCC1)CC2` (configuration not stated): the cytotoxicity at 10 µM was 2.99%.
With `c1cn(Cc2ccc(N3CCCN(C4CCCC4)CC3)nc2)cn1` the figure was 12%.
With `CC(C)Cc1noc(CN2CCN(c3nccs3)CC2)n1` the figure was 0.607%; with `FC(F)(F)c1ccc(CNC[C@H]2COCc3nc4cccnc4n32)cc1`, 8.04%; with `Cc1nc(N2CCN(C)CC2)ncc1C(=O)N1CC(C)(C)C(C)(O)C1` (configuration not stated), 18.5%.
Then `CC(C)n1[nH]c(=O)c2c1NC(=O)CC2c1cccc(Br)c1` (configuration not stated), with 5.28%.
Take `Cc1cc(C2CCCN(S(=O)(=O)c3cn(C)cn3)C2)ccn1` (configuration not stated): the cytotoxicity at 10 µM stood at 3.42%.
Then `O=C(C1CCCC1)N1CCOc2cccc(F)c21`, with -2.54%; and `CCN(CC)C(=O)CN(C)C(=O)c1cccn1CCc1ccccc1`, with 1.98%; and `CC(=O)N1Cc2ccnn2CC(C(=O)NCc2cccnc2)C1` (configuration not stated), with -97%.
With `NCCn1nc(C2CCN(C(=O)Cc3ccccc3)C2)c2nccnc21` (configuration not stated) the figure was -15.9%; with `CCN(C)c1ccc(CNS(=O)(=O)C2CCOCC2)cc1F`, 10.3%.
With `CCc1ncc(C(=O)N2CCC(O)(CN3CCOCC3)C(C)(C)C2)cn1` (configuration not stated) the figure was -4.6%; with `CN(C)c1cnn(CC(=O)N2Cc3ccccc3C2)c(=O)c1`, 4.52%.
`COC(=O)CSCc1nc(-c2ccc(Cl)cc2)no1`: the cytotoxicity at 10 µM is 3.77%.
As for `CC(O)CN(C)C(=O)Nc1ccn(-c2cccc(C(F)(F)F)c2)n1` (configuration not stated), the cytotoxicity at 10 µM turned out to be 4.85%.
On to `CCc1nc(CN2CCCC(NCc3ncc(C(C)(C)C)o3)C2)no1` (configuration not stated), for which the cytotoxicity at 10 µM is 1.97%.
As for `CC(C)c1ocnc1C(=O)N1CCCC(c2ccn[nH]2)C1` (configuration not stated), the cytotoxicity at 10 µM is -3.92%.
Consider `CC(C)NC(=O)N(C)C(c1cccc(F)c1)c1ccccn1` (configuration not stated), for which the cytotoxicity at 10 µM came to 4.86%.
Then `C1CCc2nnc(CNc3nc(C4CC4)nc4c3CCNCC4)n2CC1`, with -7.39%.
For the compound `COc1ccc2c(c1)c(C(=O)Nc1nnn[nH]1)cn2C`, the cytotoxicity at 10 µM is -1.33%.
Turning to `c1cnnc(N2CCCC2CNCc2nc(C3CC3)no2)c1` (configuration not stated), the cytotoxicity at 10 µM is -22.6%.
Then `Cc1ncccc1C(=O)Nc1cccc(OCC(F)F)n1`, with -7.79%; and `CN(C)CCCn1ccnc1C1CCN(C(=O)Cc2cccnc2)CC1`, with 4.77%.
With `COCc1nc2cc(NCc3csc(C)n3)ccc2o1` the figure was 0.873%; with `CCN1CCN(C(=O)c2ccc3c(c2)OCC(=O)N3)[C@H]2CS(=O)(=O)C[C@H]21`, -49.6%; with `CC(C)N1CCC(NC(=O)NCCC(=O)NCc2ccccc2)C1` (configuration not stated), -0.986%.
With `CCOc1cc(CNC(=O)c2cnn(CC)c2C(F)(F)F)ccn1` the figure was 16.8%; with `COc1cccc(N2CCC(N3CCOC(C(F)(F)F)C3)CC2)c1` (configuration not stated), -1.71%; with `FC(F)Sc1ccc(NCc2nnc(C3CC3)o2)cc1`, 14.7%.
Turning to `CSc1nccc(N2CCC3(CCCN(Cc4cccc(C)c4)C3)C2)n1` (configuration not stated), the cytotoxicity at 10 µM was 12.1%.
Consider `Cc1ccccc1CC(=O)N1C[C@@H](O)[C@H](N2CCC(F)(F)CC2)C1`, for which the cytotoxicity at 10 µM was -14%.
As to `CCN(Cc1cnn(CC)c1)C(=O)CN1C(=O)CCc2ccccc21`, the cytotoxicity at 10 µM was -2.17%.
For the compound `COc1ccccc1CCNC(=O)N(C)C(C)CS(C)(=O)=O` (configuration not stated), the cytotoxicity at 10 µM is -48.8%.
Take `NC(=O)NCCC(=O)NCc1cccnc1N1CCc2ccccc2C1`: the cytotoxicity at 10 µM amounted to 4.92%.
Then `Cc1ccsc1C(Cc1ccccc1)NC(=O)CNC(=O)C1CC1` (configuration not stated), with 11.6%.
In the case of `O=S(=O)(Cc1ccccc1)c1nnc(N2CCCC2)s1`, the cytotoxicity at 10 µM was -6.27%.
With `CN(CC1CCC1)C(=O)Nc1cccnc1-n1cncn1` the figure was 2.86%; with `O=C(O)c1cccc(CC2CCN(c3cnccn3)CC2)c1`, -121%.
Take `O=C(O)CCCc1ccc2c(c1)CC(=O)N2`: the cytotoxicity at 10 µM is 1.51%.
Then `Cc1nnc(N2CCOC(C)C2)c(C#N)c1C` (configuration not stated), with -11.7%; and `COc1ccc(-n2nnc(C(=O)O)c2-c2ccccn2)cc1`, with 13.7%; and `Cc1nnc(NCC(c2cccs2)N2CCCC2)c(C#N)c1C` (configuration not stated), with -4.94%.
With `Cc1n[nH]c(C)c1CNc1ccc(-c2nc(C3CC3)no2)cn1` the figure was -24.3%.
With `CC(Cn1cccn1)C(=O)N1CCC(NS(C)(=O)=O)CC1` (configuration not stated), the cytotoxicity at 10 µM was -8.34%.
With `CC(C)Nc1nc2c(s1)C(=O)CN(CC1CC1)C2` the figure was -10.1%; with `CSc1cccc(CNC(=O)C2CC(=O)N(CCN(C)C)C2)c1` (configuration not stated), -4.15%; with `CCc1ccc(OCCn2cccn2)cc1`, 8.95%.
As to `O=C1CO[C@H]2CN(Cc3cccc(F)c3F)C[C@@H]2N1C1CCOCC1`, the cytotoxicity at 10 µM was -12.3%.
Take `CC(C)CCN1CCN(C(=O)c2cnccn2)CC1`: the cytotoxicity at 10 µM is 0.365%.
With `Cc1cc(=O)n2nc(-c3cccs3)nc2n1CC(=O)NC(C)C` the figure was 12.7%.
Turning to `Cc1cccc(C)c1OC1CN(C(=O)C2CCCN(C(=O)N(C)C)C2)C1` (configuration not stated), the cytotoxicity at 10 µM was -0.545%.
With `COc1ccc(C)cc1NC(=O)c1c(C)cn(C)c1CC(=O)O` the figure was -0.713%; with `COCCn1cc(NC(=O)NC(C)Cc2c(F)cccc2F)cn1` (configuration not stated), -4.5%; with `Cc1cccc(CN2CCC23CCCNC3)n1` (configuration not stated), 2.55%.
Consider `Cc1ccc(CN2CCOC3(COCCN(C(C)C)C3)C2)s1` (configuration not stated), for which the cytotoxicity at 10 µM was -0.82%.
`Cc1ccc(-c2noc(C(C)NS(C)(=O)=O)n2)cc1` (configuration not stated): the cytotoxicity at 10 µM was -9.24%.
With `CC(=O)N1CCCC(c2ccc(C(N)=O)cn2)C1` (configuration not stated) the figure was 5.07%.
With `O=C(O)C1(Oc2ccc3c(c2)OCO3)CCN(C2CCOCC2)CC1` the figure was -13.3%.
Turning to `CCCS(=O)(=O)N1C[C@@H](OCc2ccncc2)[C@H]2OCCC[C@H]21`, the cytotoxicity at 10 µM was determined as 5.56%.
`CS(=O)(=O)NCCN1CCSCC1c1ccc(Cl)cc1` (configuration not stated): the cytotoxicity at 10 µM is -3.7%.
For the compound `CC(C)(C)CC(=O)NC[C@H]1OC[C@@H](NCc2ccccn2)[C@@H]1O`, the cytotoxicity at 10 µM is -5.28%.
Take `CCCn1nc2c(cc1=O)CN(CCN1CCCC1=O)CC2`: the cytotoxicity at 10 µM is -11.6%.
With `O=C1CCCC2=Nc3nonc3NC(c3ccccc3Cl)C12` (configuration not stated) the figure was 18.5%; with `CC(C)NC(=O)C1CN(C(=O)CCc2ccccc2)CC12CCOCC2` (configuration not stated), -3%.
Then `Cc1ccsc1CN1CC[C@H]2O[C@H](C(=O)N3CCCO3)CC[C@H]21`, with 4.52%.
Take `CCOc1ccc(Oc2cc(N)ccn2)cc1`: the cytotoxicity at 10 µM turned out to be 2.9%.
With `O=C(NCc1ccccn1)[C@]12COC[C@H]1CN(Cc1ccsc1)C2` the figure was 4.91%; with `CN(C(=O)CNc1ccc(C#N)cc1)C1CCCCC1`, 0.0479%.
Consider `Cc1cc(NCCc2cnccn2)nc(-c2ccccc2O)n1`, for which the cytotoxicity at 10 µM was 10.9%.
As to `CC(C)(C)c1nc(CNC2CCN(S(C)(=O)=O)CC2)cs1`, the cytotoxicity at 10 µM was -2.34%.
With `Nc1nc(N2CCCCCC2)ncc1C(=O)NCc1ccc(F)c(Cl)c1` the figure was -0.585%; with `Cc1cccc(CN2CCn3c(C(=O)N(C)C)cnc3C2)c1`, -69.5%.
With `O=C(c1ccoc1)N1CCn2nc(CN3CCSCC3)cc2C1`, the cytotoxicity at 10 µM was -57.8%.
As for `CC(C)(C)c1cc(NC(=O)NCCc2nnc3n2CCC3)c(C#N)s1`, the cytotoxicity at 10 µM turned out to be 14.1%.
For `COc1ccc(OCCNC(=O)N2CCS(=O)(=O)CC2)cc1`, the cytotoxicity at 10 µM is -6.95%.
Then `Cc1cccc(OCCC(=O)N2CCCN(C(N)=O)CC2)c1C`, with -6.8%; and `CNc1cc(CNC(=O)c2ccccn2)nc(-c2ccncc2)n1`, with -2.63%.
For the compound `Cc1ncsc1CCN1CCC(N(C)Cc2noc(C(C)C)n2)C1` (configuration not stated), the cytotoxicity at 10 µM amounted to 2.17%.
With `Cc1ncccc1Oc1ncnc(N2CCC3(CCCO3)CC2)c1C`, the cytotoxicity at 10 µM was -6.89%.
As for `Cc1ccc(NC2CCN(C(=O)C(C)n3cncn3)CC2)nn1` (configuration not stated), the cytotoxicity at 10 µM is -14.2%.
In the case of `C[C@H]1CN(C(=O)c2ccc[nH]2)C[C@@]12CCN(c1ccsc1)C2=O`, the cytotoxicity at 10 µM is -77.4%.
